Laboratory results published in ChEMBL document CHEMBL1129639, “Synthesis and cardiotonic activity of novel pyrimidine derivatives: crystallographic and quantum chemical studies” (J Med Chem, 1996).

Legend:
Cavia porcellus [1] = species on record: Cavia porcellus; assay: Compound was evaluated for its effect on the frequency rate of spontaneously beating atria from Reserpine-treated guinea pigs as percentage variation from the control at concentration of 3 x 10E-6 M; assay type: functional
In short: (§1)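 Atria from reserpine-treated guinea pigs (reserpine 2 mg/kg ip, 48 and 24 h before death; only tyramine-unresponsive preparations used). Bath solution at 29 °C, gassed 95% O2/5% CO2, pH 7.5, resting tension […]. After 90 min equilibration, compound added cumulatively, 5 min per concentration. Isometric developed-tension amplitude or beating rate given as % variation from untreated control. Mean ± SEM, 6-10 assays.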

Cavia porcellus [2] = species on record: Cavia porcellus; assay: Effect on the contractile force of spontaneously beating atria from Reserpine-treated guinea pigs as percentage variation from the control at concentration of 10E-6 M; assay type: functional; in short: as §1
Cavia porcellus [3] = species on record: Cavia porcellus; assay: Compound was evaluated for its effect on the frequency rate of spontaneously beating atria from Reserpine-treated guinea pigs as percentage variation from the control at different concentration of 10E-5 M; assay type: functional; in short: as §1
Cavia porcellus [4] = species on record: Cavia porcellus; assay: Compound was evaluated for its effect on the frequency rate of spontaneously beating atria from Reserpine-treated guinea pigs as percentage variation from the control at different concentration of 10E-3 M; assay type: functional; in short: as §1
Cavia porcellus [5] = species on record: Cavia porcellus; assay: Compound was evaluated for its effect on the frequency rate of spontaneously beating atria from Reserpine-treated guinea pigs as percentage variation from the control at different concentration of 3 x 10E-5 M; assay type: functional; in short: as §1
Cavia porcellus [6] = species on record: Cavia porcellus; assay: Compound was evaluated for its effect on the frequency rate of spontaneously beating atria from Reserpine-treated guinea pigs as percentage variation from the control at different concentration of 10E-4 M; assay type: functional; in short: as §1
Cavia porcellus [7] = species on record: Cavia porcellus; assay: Effect on the frequency rate of spontaneously beating atria from Reserpine-treated guinea pigs as percentage variation from the control at concentration of 10E-6 M; assay type: functional; in short: as §1
Cavia porcellus [8] = species on record: Cavia porcellus; assay: Effect on the contractile force of spontaneously beating atria from Reserpine-treated guinea pigs as percentage variation from the control at concentration of 10E-3 M; assay type: functional; in short: as §1
Cavia porcellus [9] = species on record: Cavia porcellus; assay: Effect on the contractile force of spontaneously beating atria from Reserpine-treated guinea pigs as percentage variation from the control at concentration of 3 x 10E-5 M; assay type: functional; in short: as §1
Cavia porcellus [10] = species on record: Cavia porcellus; assay: Effect on the contractile force of spontaneously beating atria from Reserpine-treated guinea pigs as percentage variation from the control at concentration of 3 x 10E-6 M; assay type: functional; in short: as §1
Cavia porcellus [11] = species on record: Cavia porcellus; assay: Compound was evaluated for its effect on the frequency rate of spontaneously beating atria from Reserpine-treated guinea pigs as percentage variation from the control at different concentration of 3 x 10E-4 M; assay type: functional; in short: as §1
Cavia porcellus [12] = species on record: Cavia porcellus; assay: Effect on the contractile force of spontaneously beating atria from Reserpine-treated guinea pigs as percentage variation from the control at concentration of 10E-5 M; assay type: functional; in short: as §1
Cavia porcellus [13] = species on record: Cavia porcellus; assay: Effect on the contractile force of spontaneously beating atria from Reserpine-treated guinea pigs as percentage variation from the control at concentration of 3 x 10E-4 M; assay type: functional; in short: as §1
Cavia porcellus [14] = species on record: Cavia porcellus; assay: Effect on the contractile force of spontaneously beating atria from Reserpine treated guinea pigs as percentage variation from the control at concentration of 10E-4 M; assay type: functional; in short: as §1
Cavia porcellus [15] = species on record: Cavia porcellus; assay: Effect on the frequency rate of spontaneously beating atria from Reserpine-treated guinea pigs as percentage variation from the control at concentration of 10E-5 M; assay type: functional; in short: as §1
Cavia porcellus [16] = species on record: Cavia porcellus; assay: (§2) Compound was evaluated for its effect on the frequency rate of spontaneously beating atria from Reserpine-treated guinea pigs as percentage variation from the control at concentration of 3 x 10E-5 M; assay type: functional, guinea pig; in short: as §1
Cavia porcellus [17] = species on record: Cavia porcellus; assay: Effect on the frequency rate of spontaneously beating atria from Reserpine-treated guinea pigs as percentage variation from the control at concentration of 10E-4 M; assay type: functional; in short: as §1
Cavia porcellus [18] = species on record: Cavia porcellus; assay: Compound was evaluated for its effect on the frequency rate of spontaneously beating atria from Reserpine-treated guinea pigs as percentage variation from the control at concentration of 3 x 10E-4 M; assay type: functional; in short: as §1
Cavia porcellus [19] = species on record: Cavia porcellus; assay: Effect on the frequency rate of spontaneously beating atria from Reserpine-treated guinea pigs as percentage variation from the control at concentration of 10E-3 M; assay type: functional; in short: as §1
Cavia porcellus [20] = species on record: Cavia porcellus; assay: Inotropic effect in electrically driven left atrium from reserpine-treated guinea pigs at concentration of 10E-5 M; assay type: functional, Cardiac atrium
In short: (§3)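 Electrically driven left atrium from reserpine-treated guinea pigs (tyramine-unresponsive), 29 °C, pH 7.5, resting tension […], 90 min equilibration. Compound dissolved in DMSO and added cumulatively, 5 min per step. Where used, adenosine deaminase was preincubated 20 min, and basal force was taken after ADA addition. Developed tension given as % change over control. Mean ± SEM of six assays.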

Cavia porcellus [21] = species on record: Cavia porcellus; assay: Inotropic Response in Electrically Driven Left Atrium from Reserpine-Treated Guinea Pigs in the presence of 2 U/mL of adenosine deaminase (ADA) at 10E-3 M; assay type: functional; in short: as §3
Cavia porcellus [22] = species on record: Cavia porcellus; assay: Inotropic Response in Electrically Driven Left Atrium from Reserpine-Treated Guinea Pigs in the presence of 2 U/mL of adenosine deaminase (ADA) at 10E-4 M; assay type: functional; in short: as §3
Cavia porcellus [23] = species on record: Cavia porcellus; assay: Inotropic Response in Electrically Driven Left Atrium from Reserpine-Treated Guinea Pigs in the presence of 2 U/mL of adenosine deaminase (ADA) at 3 x 10E-5 M; assay type: functional; in short: as §3
Cavia porcellus [24] = species on record: Cavia porcellus; assay: Inotropic effect in electrically driven left atrium from reserpine-treated guinea pigs at concentration of 10E-4 M; assay type: functional, Cardiac atrium; in short: as §3
Cavia porcellus [25] = species on record: Cavia porcellus; assay: Inotropic Response in Electrically Driven Left Atrium from Reserpine-Treated Guinea Pigs in the absence of adenosine deaminase (ADA) at 10E-3 M; assay type: functional; in short: as §3
Cavia porcellus [26] = species on record: Cavia porcellus; assay: Inotropic effect in electrically driven left atrium from reserpine-treated guinea pigs at concentration of 10E-6 M; assay type: functional, Cardiac atrium; in short: as §3
Cavia porcellus [27] = species on record: Cavia porcellus; assay: Inotropic effect in electrically driven left atrium from reserpine-treated guinea pigs at concentration of 3 x 10E-5 M; assay type: functional, Cardiac atrium; in short: as §3
Cavia porcellus [28] = species on record: Cavia porcellus; assay: as §2; assay type: functional; in short: as §1
Cavia porcellus [29] = species on record: Cavia porcellus; assay: Inotropic Response in Electrically Driven Left Atrium from Reserpine-Treated Guinea Pigs in the absence of adenosine deaminase (ADA) at 10E-5 M; assay type: functional; in short: as §3
Adenosine receptor A1 = target: T1, Adenosine receptor A1 (Cavia porcellus, UniProt P47745); assay: Inhibition of [3H]-CHA binding to Adenosine A1 receptor in guinea pig heart
T1 sequence (P47745 whole entry): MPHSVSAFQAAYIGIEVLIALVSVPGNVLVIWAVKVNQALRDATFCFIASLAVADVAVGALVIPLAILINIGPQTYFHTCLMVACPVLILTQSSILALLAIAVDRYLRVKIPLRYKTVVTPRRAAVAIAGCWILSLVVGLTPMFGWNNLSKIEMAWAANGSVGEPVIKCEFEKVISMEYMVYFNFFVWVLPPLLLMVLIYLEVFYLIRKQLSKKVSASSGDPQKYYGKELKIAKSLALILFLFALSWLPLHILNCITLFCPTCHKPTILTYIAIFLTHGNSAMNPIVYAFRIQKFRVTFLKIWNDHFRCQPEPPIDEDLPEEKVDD
In short: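 Guinea pig heart membranes prepared in 50 mM Tris-HCl pH 7.4 and pretreated with adenosine deaminase 2 IU/mL for 30 min at 37 °C. Incubated with 1 nM [3H]CHA, membranes from 15 mg tissue, 120 min at 23 °C. Bound ligand separated by GF/B filtration; nonspecific binding defined with (R)-PIA. Six concentrations tested in triplicate; IC50 by probit analysis.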

Cavia porcellus [30] = species on record: Cavia porcellus; assay: Inotropic Response in Electrically Driven Left Atrium from Reserpine-Treated Guinea Pigs in the absence of adenosine deaminase (ADA) at 3 x 10E-5 M; assay type: functional; in short: as §3
Cavia porcellus [31] = species on record: Cavia porcellus; assay: Inotropic Response in Electrically Driven Left Atrium from Reserpine-Treated Guinea Pigs in the presence of 2 U/mL of adenosine deaminase (ADA) at 3 x 10E-6 M; assay type: functional; in short: as §3
Cavia porcellus [32] = species on record: Cavia porcellus; assay: Inotropic effect in electrically driven left atrium from reserpine-treated guinea pigs at concentration of 3 x 10E-6 M; assay type: functional, Cardiac atrium; in short: as §3
Cavia porcellus [33] = species on record: Cavia porcellus; assay: Inotropic Response in Electrically Driven Left Atrium from Reserpine-Treated Guinea Pigs in the absence of adenosine deaminase (ADA) at 3 x 10E-4 M; assay type: functional; in short: as §3
Cavia porcellus [34] = species on record: Cavia porcellus; assay: Inotropic Response in Electrically Driven Left Atrium from Reserpine-Treated Guinea Pigs in the presence of 2 U/mL of adenosine deaminase (ADA) at 10E-5 M; assay type: functional; in short: as §3
Cavia porcellus [35] = species on record: Cavia porcellus; assay: Inotropic Response in Electrically Driven Left Atrium from Reserpine-Treated Guinea Pigs in the presence of 2 U/mL of adenosine deaminase (ADA) at 3 x 10E-4 M; assay type: functional; in short: as §3
Cavia porcellus [36] = species on record: Cavia porcellus; assay: Inotropic Response in Electrically Driven Left Atrium from Reserpine-Treated Guinea Pigs in the absence of adenosine deaminase (ADA) at 3 x 10E-6 M; assay type: functional; in short: as §3
Cavia porcellus [37] = species on record: Cavia porcellus; assay: Inotropic effect in electrically driven left atrium from reserpine-treated guinea pigs at concentration of 3 x 10E-4 M; assay type: functional, Cardiac atrium; in short: as §3
Cavia porcellus [38] = species on record: Cavia porcellus; assay: Inotropic Response in Electrically Driven Left Atrium from Reserpine-Treated Guinea Pigs in the absence of adenosine deaminase (ADA) at 10E-4 M; assay type: functional; in short: as §3
Cavia porcellus [39] = species on record: Cavia porcellus; assay: Inotropic effect in electrically driven left atrium from reserpine-treated guinea pigs at concentration of 10E-3 M; assay type: functional, Cardiac atrium; in short: as §3

SMILES: CN(C)c1ncc(C(=O)O)c(C(C)(C)C)n1
- Variation (Cavia porcellus [1]): 3.33%
- Variation (Cavia porcellus [2]): 3.51%
- Variation (Cavia porcellus [3]): 3.33%
- Variation (Cavia porcellus [4]): 11.11%
- Variation (Cavia porcellus [5]): 3.33%
- Variation (Cavia porcellus [6]): 3.71%
- Variation (Cavia porcellus [7]): 0%
- Variation (Cavia porcellus [8]): 18.64%
- Variation (Cavia porcellus [9]): 12.51%
- Variation (Cavia porcellus [10]): 7.58%
- Variation (Cavia porcellus [11]): 7.42%
- Variation (Cavia porcellus [12]): 9.67%
- Variation (Cavia porcellus [13]): 14.21%
- Variation (Cavia porcellus [14]): 13.23%

SMILES: CCOC(=O)c1cnc(N(C)C)nc1
- Variation (Cavia porcellus [1]): 0%
- Variation (Cavia porcellus [2]): 1.19%
- Variation (Cavia porcellus [15]): 3.71%
- Variation (Cavia porcellus [7]): 0%
- Variation (Cavia porcellus [8]): -59.61%
- Variation (Cavia porcellus [9]): 11.04%
- Variation (Cavia porcellus [16]): 7.43%
- Variation (Cavia porcellus [10]): 4.76%
- Variation (Cavia porcellus [17]): 11.11%
- Variation (Cavia porcellus [12]): 5.55%
- Variation (Cavia porcellus [13]): 11.71%
- Variation (Cavia porcellus [14]): 9.03%
- Variation (Cavia porcellus [18]): 14.81%
- Variation (Cavia porcellus [19]): 18.51%

SMILES: CN(C)c1ncc(C(=O)O)c(Cc2ccccc2)n1
- Variation (Cavia porcellus [20]): 16.5%
- Increase (Cavia porcellus [21]): 57.2%
- Increase (Cavia porcellus [22]): 19.1%
- Increase (Cavia porcellus [23]): 9.52%
- Variation (Cavia porcellus [1]): 0%
- Variation (Cavia porcellus [2]): 3.52%
- Variation (Cavia porcellus [15]): 0%
- Variation (Cavia porcellus [24]): 36.3%
- Increase (Cavia porcellus [25]): 88.35%
- Variation (Cavia porcellus [26]): 3.23%
- Variation (Cavia porcellus [27]): 24.7%
- Variation (Cavia porcellus [28]): -3.85%
- Increase (Cavia porcellus [29]): 27.41%
- IC50 (Adenosine receptor A1): 583 µM
- Variation (Cavia porcellus [7]): 0%
- Variation (Cavia porcellus [8]): 88.05%
- Variation (Cavia porcellus [9]): 22.89%
- Increase (Cavia porcellus [30]): 33.61%
- Increase (Cavia porcellus [31]): 0%
- Variation (Cavia porcellus [10]): 9.37%
- Variation (Cavia porcellus [32]): 9.7%
- Increase (Cavia porcellus [33]): 66.21%
- Increase (Cavia porcellus [34]): 4.76%
- Increase (Cavia porcellus [35]): 33.3%
- Increase (Cavia porcellus [36]): 11.21%
- Variation (Cavia porcellus [17]): -5.02%
- Variation (Cavia porcellus [12]): 15.24%
- Variation (Cavia porcellus [13]): 67.75%
- Variation (Cavia porcellus [14]): 35.26%
- Variation (Cavia porcellus [18]): -5.69%
- Variation (Cavia porcellus [37]): 53%
- Increase (Cavia porcellus [38]): 44.95%
- Variation (Cavia porcellus [39]): 78.6%
- Variation (Cavia porcellus [19]): -10.25%
